Measurements as given in ChEMBL document CHEMBL1127789, “Synthesis, NMDA receptor antagonist activity, and anticonvulsant action of 1-aminocyclobutanecarboxylic acid derivatives” (1994).
Calls of active or inactive are those of the source. The rule behind the calls is not given here.

Tests used:
[1] = Equipotent molar ratio relative to D-AP5 (1.0) on neonatal rat motoneurones.; assay type: functional
[2] = Equipotent molar ratio relative to D-AP5 (1.0) on neonatal rat motoneurones; assay type: functional
In short: (§1)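 Isolated neonatal rat spinal cord in vitro, recording from motoneurones. Antagonist potency is given as an equipotent molar ratio against D-AP5, with D-AP5 set to 1.0.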

[3] = Equipotent molar ratio relative to D-AP5 (1.0) on neonatal rat motoneurones.; inactive; assay type: functional; in short: as §1
[4] = (§2) Tested for anticonvulsant activity following intracerebroventricular administration against sound-induced clonic convulsions in DBA/2 mice.; assay type: functional, Mus musculus
In short: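 Intracerebroventricular injection in DBA/2 mice, 7–11 mice per compound, several doses per compound. Read-out is protection against sound-induced (audiogenic) clonic seizures. Values carry 95% confidence limits. Overt behaviour (ataxia) and rectal temperature were also noted.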

[5] = tested on: Mus musculus; experiment: as §2; assay type: functional
In short: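 Intracerebroventricular dosing in DBA/2 mice at several doses, 7–11 mice per drug. Mice were exposed to sound, and protection against clonic (audiogenic) seizures was scored. Values were derived from dose–response data with 95% confidence limits. Overt behaviour (ataxia) and rectal temperature were also monitored.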

Row | Structure (SMILES) | Ratio [1] | other results
1 | N[C@]1(C(=O)O)C[C@@H](CCP(=O)(O)O)C1 | 1.1 | –
2 | N[C@]1(C(=O)O)C[C@@H](C(=O)CP(=O)(O)O)C1 | 4.2 | –
3 | N[C@]1(C(=O)O)C[C@H](CCC(=O)O)C1 | – | Ratio [2]: 1.8
4 | N[C@]1(C(=O)O)C[C@H](C(=O)CP(=O)(O)O)C1 | 0.33 | –
5 | O=C(O)C1CN(CCCP(=O)(O)O)CCN1 (racemic) | 0.2 | –
6 | N[C@]1(C(=O)O)C[C@@](C(=O)O)(C2CC2C(=O)O)C1 (some centres undefined) | – | Ratio [3]: inactive
7 | NC1(C(=O)O)CC([C@H](O)CP(=O)(O)O)C1 (some centres undefined) | 1 | –
8 | N[C@]1(C(=O)O)C[C@H](CCP(=O)(O)O)C1 | 0.32 | –
9 | N[C@]1(C(=O)O)C[C@](C(=O)O)(C2CC2C(=O)O)C1 (some centres undefined) | 0.28 | ED50 [4]: 0.36 nmol; ED50 [5]: 0.089 µg
10 | N[C@]1(C(=O)O)C[C@@H](CCC(=O)O)C1 | – | Ratio [2]: 7.9
11 | NC1(C(=O)O)CC([C@@H](O)CP(=O)(O)O)C1 (some centres undefined) | 0.39 | –
12 | N[C@@H](CCCP(=O)(O)O)C(=O)O | – | Ratio [2]: 1
